Activity calls are given as the source filed them. The rule behind the calls is not given here.
Key:
HCT-116 [1] = assay: Effect on total H2A protein expression in human HCT116 cells at 0.5 to 4 uM after 8 hrs by Western blot analysis; assay type: functional, cell-based
How it was run: (§1)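 HCT116 cells treated with test agents at the indicated concentrations for 8 h. Bmi-1, H2A-K119 ubiquitinated H2A (ub-H2A), total H2A and Ring1b detected by Western blot.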

HCT-116 [2] = assay: Effect on total Ring1b protein expression in human HCT116 cells at 0.5 to 4 uM after 8 hrs by Western blot analysis; assay type: functional, cell-based; how it was run: as §1
HCT-116 [3] = assay: Antiproliferative activity against human HCT116 cells after 72 hrs by SRB assay; assay type: functional, cell-based; conditions: HCT-116, 72 h
HCT-116 [4] = assay: Inhibition of Bmi1 protein expression in human HCT116 cells after 8 hrs by Western blot analysis; assay type: functional, cell-based
HT-29 = assay: Antiproliferative activity against human HT-29 cells after 72 hrs by SRB assay; assay type: functional, cell-based; conditions: HT-29, 72 h
HCT-8 = assay: Antiproliferative activity against human HCT8 cells after 72 hrs by SRB assay; assay type: functional, cell-based; conditions: HCT-8, 72 h
[5] = Antiproliferative activity against HAF after 72 hrs by SRB assay; set-up: species or system Homo sapiens
[6] = Selectivity index, ratio of IC50 for HAF to IC50 for human HCT116 cells; assay type: toxicity; conditions: HAF cells versus HCT116 cells, read-out: Ratio IC50
[7] = Selectivity index, ratio of IC50 for HAF to IC50 for human HT-29 cells; assay type: toxicity; conditions: HAF cells versus HT-29 cells, read-out: Ratio IC50
[8] = Selectivity index, ratio of IC50 for HAF to IC50 for human HCT8 cells; assay type: toxicity; conditions: HAF cells versus HCT8 cells, read-out: Ratio IC50
[9] = molecular target: T1, Polycomb complex protein BMI-1 (Homo sapiens) (UniProt P35226); assay: Inhibition of Bmi1 in human HCT116 cells assessed as reduction in H2A-K119Ub level after 8 hrs by Western blot analysis; assay type: cell-based; how it was run: as §1
T1 sequence (whole entry): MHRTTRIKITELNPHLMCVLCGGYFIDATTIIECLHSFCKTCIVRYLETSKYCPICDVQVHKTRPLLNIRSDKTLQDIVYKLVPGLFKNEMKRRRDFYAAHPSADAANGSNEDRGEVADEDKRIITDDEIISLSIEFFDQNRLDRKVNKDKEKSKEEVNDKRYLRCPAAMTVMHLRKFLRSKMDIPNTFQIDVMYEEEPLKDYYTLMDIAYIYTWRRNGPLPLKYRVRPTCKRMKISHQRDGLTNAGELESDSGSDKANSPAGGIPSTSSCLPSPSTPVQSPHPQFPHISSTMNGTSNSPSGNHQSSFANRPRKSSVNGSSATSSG

HCT-116 [10] = assay: Antimigratory activity against human HCT116 cells after 24 hrs by crystal violet staining based transwell migration assay; assay type: functional, cell-based
How it was run: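 HCT116 cells were tested for migration through a transwell chamber at 0.5 and 1 μM, compared against an untreated (0 μM) control. Significance was assessed versus that control.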

HCT-116 [11] = assay: Antimigratory activity against human HCT116 cells at 0.5 uM after 24 hrs by crystal violet staining based transwell migration assay relative to control; assay type: functional
How it was run: (§2)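 HCT116 cells in transwell chambers; migration compared with untreated control (0 μM).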

HCT-116 [12] = assay: Antimigratory activity against human HCT116 cells at 1 uM after 24 hrs by crystal violet staining based transwell migration assay relative to control; assay type: functional; how it was run: as §2
HCT-116 [13] = assay: Inhibition of colony formation in human HCT116 cells after 7 days by crystal violet staining based assay; assay type: functional, cell-based
How it was run: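 HCT116 colony formation assay over a concentration series; read-out was colony number and size.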

HCT-116 [14] = assay: Inhibition of cancer stem cell proliferation in human HCT116 cells assessed as decrease in CD133/CD44-positive cell population after 48 hrs by flow cytometry; assay type: functional, cell-based
How it was run: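 HCT116 cells, which coexpress CD133 and CD44; the CD133+/CD44+ stem-like population was quantified by flow cytometry after treatment over a concentration series.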

HCT-116 [15] = assay: Inhibition of cancer stem cell proliferation in human HCT116 cells assessed as CD133/CD44-positive cell population at 1 uM after 48 hrs by flow cytometry (reference value: 85.1 to 86.6%); assay type: functional; set-up: scale not given: the % may be the effect or the level left
HCT-116 [16] = assay: Induction of apoptosis in human HCT116 cells at 1 uM after 48 hrs by Annexin V/propidium iodide staining based flow cytometry relative to control; assay type: functional
HCT-116 [17] = assay: Induction of apoptosis in human HCT116 cells after 48 hrs by Annexin V/propidium iodide staining based flow cytometry; assay type: functional, cell-based
How it was run: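 HCT116 cells treated for 48 h; apoptosis scored by flow cytometry as early and late apoptotic fractions, compared with untreated controls.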

HCT-116 [18] = assay: Antitumor activity against human HCT116 cells xenografted in nude mouse assessed as tumor growth inhibition at 5 mg/kg/day, ip for 18 days; assay type: functional, organism-based
How it was run: (§3)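 HCT116 subcutaneous xenografts in nude mice; mice randomized into groups of n = 6 and given vehicle (DMSO), test article or reference intraperitoneally daily for 18 days, then sacrificed. End points were excised tumor weight and volume, body weight, histology of heart, liver, spleen, lung and kidney, and immunohistochemistry of tumors for Ki67 and Bmi-1.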

Mus musculus [19] = assay: Toxicity in nude mouse xenografted with human HCT116 cells assessed as change in body weight at 5 to 10 mg/kg/day, ip for 18 days; assay type: organism-based; conditions: in vivo, 432 h; how it was run: as §3
Mus musculus [20] = assay: Toxicity in nude mouse xenografted with human HCT116 cells assessed as abnormality in heart at 5 to 10 mg/kg/day, ip for 18 days by hematoxylin and eosin staining based microscopic analysis; assay type: organism-based; conditions: in vivo, 432 h; how it was run: as §3
Mus musculus [21] = assay: Toxicity in nude mouse xenografted with human HCT116 cells assessed as abnormality in liver at 5 to 10 mg/kg/day, ip for 18 days by hematoxylin and eosin staining based microscopic analysis; assay type: organism-based; conditions: in vivo, 432 h; how it was run: as §3
Mus musculus [22] = assay: Toxicity in nude mouse xenografted with human HCT116 cells assessed as abnormality in spleen at 5 to 10 mg/kg/day, ip for 18 days by hematoxylin and eosin staining based microscopic analysis; assay type: organism-based; conditions: in vivo, 432 h; how it was run: as §3
Mus musculus [23] = assay: Toxicity in nude mouse xenografted with human HCT116 cells assessed as abnormality in lung at 5 to 10 mg/kg/day, ip for 18 days by hematoxylin and eosin staining based microscopic analysis; assay type: organism-based; conditions: in vivo, 432 h; how it was run: as §3
Mus musculus [24] = assay: Toxicity in nude mouse xenografted with human HCT116 cells assessed as abnormality in kidney at 5 to 10 mg/kg/day, ip for 18 days by hematoxylin and eosin staining based microscopic analysis; assay type: organism-based; conditions: in vivo, 432 h; how it was run: as §3
HCT-116 [25] = assay: Antitumor activity against human HCT116 cells xenografted in nude mouse assessed as reduction in Ki67 expression in tumor at 5 to 10 mg/kg/day, ip for 18 days by IHC analysis; assay type: functional, organism-based; how it was run: as §3
Mus musculus [26] = assay: Decrease in Bmi1 expression in tumors of nude mouse xenografted with human HCT116 cells at 5 to 10 mg/kg/day, ip for 18 days by IHC analysis; assay type: functional, organism-based; how it was run: as §3

- IC50 (HCT-116 [3]): 250 nM
- IC50 (HCT-116 [4]; HCT-116, 8 h): 830 nM
- IC50 (HT-29): 450 nM
- IC50 (HCT-8): 360 nM
- inhibition [9]: Dose-dependent effect
Structure (SMILES): COc1cc2c(cc1C(=O)Nc1ccccc1OC(F)(F)F)CC[C@H]1C(C)(C)C(=O)C(C#N)=C[C@]21C
- Activity (HCT-116 [1]): inactive
- Activity (HCT-116 [2]): inactive
- inhibition (HCT-116 [4]): Dose-dependent effect
- IC50 [5]: 3.28 µM
- selectivity ratio [6]: 7.3 to 13.1
- selectivity ratio [7]: 7.3 to 13.1
- selectivity ratio [8]: 7.3 to 13.1
- Activity (HCT-116 [10]): Dose-dependent effect
- Activity (HCT-116 [11]): 30%
- Activity (HCT-116 [12]): 70%
- inhibition (HCT-116 [13]): Dose-dependent effect
- inhibition (HCT-116 [14]): Dose-dependent effect
- Activity (HCT-116 [15]): 56.1%
- Activity (HCT-116 [16]): 20.29%
- Activity (HCT-116 [17]): Dose-dependent effect
- TGI (HCT-116 [18]): Active
- Activity (Mus musculus [19]): Non-Toxic
- Activity (Mus musculus [20]): Non-Toxic
- Activity (Mus musculus [21]): Non-Toxic
- Activity (Mus musculus [22]): Non-Toxic
- Activity (Mus musculus [23]): Non-Toxic
- Activity (Mus musculus [24]): Non-Toxic
- Activity (HCT-116 [25]): Active
- Activity (Mus musculus [26]): Active

— ChEMBL document CHEMBL4266059, “Synthesis of Cyanoenone-Modified Diterpenoid Analogs as Novel Bmi-1-Mediated Antitumor Agents” (ACS Med Chem Lett, 2018)
